Results reported in the RNAGym collection of RNA variant scans (doi:10.1002/anie.201605470).

B1: Osa-1-4 twister ribozyme (parent)
chain: CCGCCUAACACUGCCAAUGCCGGUCCCAAGCCCGGAUAAAAGUGGAGGGGGCGG

Variants of: B1
Test: self-cleavage, relative activity (ratio to wild type); higher = more cleavage; co-transcriptional
How it was run: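 The 48 positions downstream of the cleavage site in a DNA template for a 54-nucleotide Oryza sativa twister ribozyme carried 97 % wild-type base and 1 % of each other base. After in vitro transcription (2 h, 37 °C) with co-transcriptional self-cleavage, the RNA was reverse-transcribed with a template-switching oligonucleotide, PCR-amplified and deep-sequenced. Relative activity is the fraction cleaved, judged by reads with or without upstream sequence and normalised to wild type.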
A40G C9U gave a self-cleavage of 0.23.
Work on A39G G53U yielded a self-cleavage of 0.2.
A39G G53A showed a self-cleavage of 0.55.
A39G G53C showed a self-cleavage of 0.08.
Work on A39G U18C yielded a self-cleavage of 0.96.
For A39G U18A, the self-cleavage was 1.
In the case of A39G U18G, the self-cleavage is reported as 0.87.
With A40G C32G the self-cleavage was 0.1.
In the case of A40G C32A, the self-cleavage is reported as 0.06.
With A39G G47C the self-cleavage was 0.09.
With A39G G47A the self-cleavage was 0.13.
With A39G G47U the self-cleavage was 0.13.
In the case of A40C, the self-cleavage is reported as 0.09.
A40G showed a self-cleavage of 0.91.
With A40C U43A the self-cleavage was 0.07.
Work on A40C U43C yielded a self-cleavage of 0.07.
A40C U43G showed a self-cleavage of 0.07.
For A39U C9A, the self-cleavage was 0.33.
A39U C9U gave a self-cleavage of 0.74.
For A39U C9G, the self-cleavage was 0.42.
With A39G U24C the self-cleavage was 0.14.
Variant A39G U24A has a self-cleavage of 0.09.
With A39G U24G the self-cleavage was 0.02.
A40C G35U showed a self-cleavage of 0.08.
With A40C G35A the self-cleavage was 0.08.
For A40C G35C, the self-cleavage was 0.05.
In the case of A39G G45C, the self-cleavage is reported as 0.07.
Work on A39G G45U yielded a self-cleavage of 0.08.
For A39G G45A, the self-cleavage was 0.13.
With A40G C11A the self-cleavage was 0.14.
Variant A40G C11G has a self-cleavage of 0.13.
For A40G C11U, the self-cleavage was 0.32.
With A39U C52G the self-cleavage was 1.01.
For A39U C52U, the self-cleavage was 1.
Variant A39U C52A has a self-cleavage of 0.96.
With A40G C14G the self-cleavage was 0.11.
A40G C14A showed a self-cleavage of 0.4.
Work on A40G C14U yielded a self-cleavage of 0.2.
For A40C A46C, the self-cleavage was 0.04.
A40C A46U showed a self-cleavage of 0.03.
With A40C A46G the self-cleavage was 0.02.
A40C G44C showed a self-cleavage of 0.09.
Work on A40C G44U yielded a self-cleavage of 0.06.
With A40C G44A the self-cleavage was 0.09.
A39G G42C gave a self-cleavage of 0.16.
A39G G42A gave a self-cleavage of 0.37.
Work on A39G G42U yielded a self-cleavage of 0.08.
A39U A8G showed a self-cleavage of 0.31.
Work on A39U A8U yielded a self-cleavage of 0.16.
For A39U A8C, the self-cleavage was 0.08.
For A40G A41U, the self-cleavage was 0.91.
With A40G A41C the self-cleavage was 0.41.
For A40G A41G, the self-cleavage was 0.22.
For A39U G34U, the self-cleavage was 0.53.
Variant A39U G34C has a self-cleavage of 0.25.
Work on A39U G34A yielded a self-cleavage of 0.68.
With A39G G44A the self-cleavage was 0.85.
A39G G44U showed a self-cleavage of 0.89.
A39G G44C showed a self-cleavage of 0.93.
Work on A40C G34C yielded a self-cleavage of 0.06.
Variant A40C G34A has a self-cleavage of 0.06.
For A40C G34U, the self-cleavage was 0.05.
A40C G48A showed a self-cleavage of 0.02.
In the case of A40C G48C, the self-cleavage is reported as 0.02.
A40C G48U showed a self-cleavage of 0.03.
A40C C26G showed a self-cleavage of 0.02.
With A40C C26U the self-cleavage was 0.04.
Work on A40C C26A yielded a self-cleavage of 0.02.
For A39U G53U, the self-cleavage was 0.19.
Variant A39U G53C has a self-cleavage of 0.07.
Work on A39U G53A yielded a self-cleavage of 0.49.
With A39U G44U the self-cleavage was 0.9.
For A39U G44A, the self-cleavage was 0.77.
Variant A39U G44C has a self-cleavage of 0.91.
Variant A39G G49C has a self-cleavage of 0.08.
Work on A39G G49U yielded a self-cleavage of 0.1.
With A39G G49A the self-cleavage was 0.26.
A39U C15G showed a self-cleavage of 0.23.
Variant A39U C15U has a self-cleavage of 0.56.
Work on A39U C15A yielded a self-cleavage of 0.24.
A39U G50A showed a self-cleavage of 0.63.
Work on A39U G50C yielded a self-cleavage of 0.82.
For A39U G50U, the self-cleavage was 1.01.
Variant A40C G30A has a self-cleavage of 0.02.
With A40C G30U the self-cleavage was 0.01.
With A40C G30C the self-cleavage was 0.02.
Work on A39U C25U yielded a self-cleavage of 0.45.
A39U C25G showed a self-cleavage of 0.07.
For A39U C25A, the self-cleavage was 0.06.
A39U G45U gave a self-cleavage of 0.05.
For A39U G45C, the self-cleavage was 0.06.
A39U G45A gave a self-cleavage of 0.12.
Variant A40C G49C has a self-cleavage of 0.02.
Work on A40C G49U yielded a self-cleavage of 0.03.
A40C G49A gave a self-cleavage of 0.04.
With A39U C14U the self-cleavage was 0.17.
With A39U C14G the self-cleavage was 0.12.
Work on A39U C14A yielded a self-cleavage of 0.09.
In the case of A39G U37C, the self-cleavage is reported as 1.
A39G U37G showed a self-cleavage of 1.01.
A39G U37A showed a self-cleavage of 1.01.
In the case of A39U G30U, the self-cleavage is reported as 0.05.
Variant A39U G30A has a self-cleavage of 0.04.
Work on A39U G30C yielded a self-cleavage of 0.05.
Variant A39G G51U has a self-cleavage of 0.3.
With A39G G51A the self-cleavage was 0.67.
A39G G51C showed a self-cleavage of 0.09.
With A39U G48C the self-cleavage was 0.05.
A39U G48A gave a self-cleavage of 0.08.
In the case of A39U G48U, the self-cleavage is reported as 0.06.
A40G A8U showed a self-cleavage of 0.11.
In the case of A40G A8G, the self-cleavage is reported as 0.18.
Work on A40G A8C yielded a self-cleavage of 0.06.
A40G C25G showed a self-cleavage of 0.06.
Variant A40G C25A has a self-cleavage of 0.06.
A40G C25U showed a self-cleavage of 0.14.
In the case of A39U A46G, the self-cleavage is reported as 0.04.
Work on A39U A46C yielded a self-cleavage of 0.05.
For A39U A46U, the self-cleavage was 0.07.
Work on A39U C11G yielded a self-cleavage of 0.24.
With A39U C11U the self-cleavage was 0.89.
Work on A39U C11A yielded a self-cleavage of 0.38.
In the case of A40G C31U, the self-cleavage is reported as 0.16.
For A40G C31G, the self-cleavage was 0.08.
In the case of A40G C31A, the self-cleavage is reported as 0.03.
A39U U24A showed a self-cleavage of 0.07.
Work on A39U U24C yielded a self-cleavage of 0.12.
Work on A39U U24G yielded a self-cleavage of 0.03.
Work on A40G C15A yielded a self-cleavage of 0.13.
In the case of A40G C15G, the self-cleavage is reported as 0.14.
A40G C15U gave a self-cleavage of 0.13.
A39U G49C gave a self-cleavage of 0.06.
With A39U G49A the self-cleavage was 0.11.
In the case of A39U G49U, the self-cleavage is reported as 0.08.
Work on A40C C9A yielded a self-cleavage of 0.02.
A40C C9U gave a self-cleavage of 0.05.
In the case of A40C C9G, the self-cleavage is reported as 0.07.
For A40C C32U, the self-cleavage was 0.03.
Variant A40C C32G has a self-cleavage of 0.03.
For A40C C32A, the self-cleavage was 0.04.
For A40C G45U, the self-cleavage was 0.03.
A40C G45A showed a self-cleavage of 0.04.
For A40C G45C, the self-cleavage was 0.03.
With A39U C21G the self-cleavage was 0.07.
For A39U C21A, the self-cleavage was 0.38.
Work on A39U C21U yielded a self-cleavage of 0.99.
Work on A40C U24A yielded a self-cleavage of 0.04.
A40C U24G gave a self-cleavage of 0.01.
With A40C U24C the self-cleavage was 0.03.
With A39U C27A the self-cleavage was 0.12.
Work on A39U C27G yielded a self-cleavage of 0.09.
For A39U C27U, the self-cleavage was 0.12.
For A40G A7C, the self-cleavage was 0.05.
With A40G A7U the self-cleavage was 0.08.
A40G A7G gave a self-cleavage of 0.35.
A39U G23U gave a self-cleavage of 0.05.
Work on A39U G23A yielded a self-cleavage of 0.26.
In the case of A39U G23C, the self-cleavage is reported as 0.06.
Variant A39U C26G has a self-cleavage of 0.11.
Variant A39U C26U has a self-cleavage of 0.54.
A39U C26A gave a self-cleavage of 0.04.
Work on A40C G47A yielded a self-cleavage of 0.05.
Work on A40C G47U yielded a self-cleavage of 0.04.
Variant A40C G47C has a self-cleavage of 0.03.
Variant A40C G50C has a self-cleavage of 0.07.
A40C G50A showed a self-cleavage of 0.08.
Work on A40C G50U yielded a self-cleavage of 0.07.
